# In ChEMBL document CHEMBL4715736, “Identification of anticancer agents based on the thieno[2,3-b]pyridine and 1H-pyrazole molecular scaffolds” (2016):
# Experiments:
# Type in all cases: functional
# NCI-H226 [1] = assay: Growth inhibition of human NCI-H226 cells assessed as cell growth at 0.01 uM incubated for 48 hrs by sulforhodamine B assay relative to control; conditions: read-out: Activity
# HT-29 [2] = assay: Growth inhibition of human HT-29 cells assessed as cell growth at 0.01 uM incubated for 48 hrs by sulforhodamine B assay relative to control; conditions: read-out: Activity
# SNB-75 [3] = assay: Growth inhibition of human SNB-75 cells assessed as cell growth at 0.01 uM incubated for 48 hrs by sulforhodamine B assay relative to control; conditions: read-out: Activity
# PC-3 = assay: Growth inhibition of human PC-3 cells assessed as cell growth at 0.01 uM incubated for 48 hrs by sulforhodamine B assay relative to control; conditions: read-out: Activity
# SR = assay: Growth inhibition of human SR cells assessed as cell growth at 0.1 uM incubated for 48 hrs by sulforhodamine B assay relative to control; conditions: read-out: Activity
# NCI-H226 [4] = assay: Growth inhibition of human NCI-H226 cells assessed as cell growth at 0.1 uM incubated for 48 hrs by sulforhodamine B assay relative to control; conditions: read-out: Activity
# SNB-19 = assay: Growth inhibition of human SNB-19 cells assessed as cell growth at 0.1 uM incubated for 48 hrs by sulforhodamine B assay relative to control; conditions: read-out: Activity
# SK-MEL-5 = assay: Growth inhibition of human SK-MEL-5 cells assessed as cell growth at 0.1 uM incubated for 48 hrs by sulforhodamine B assay relative to control; conditions: read-out: Activity
# CCRF-CEM [5] = assay: Growth inhibition of human CCRF-CEM cells assessed as cell growth at 1 uM incubated for 48 hrs by sulforhodamine B assay relative to control; conditions: read-out: Activity
# Summary of the method: (§1)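 NCI Developmental Therapeutics Program NCI60 panel. Compounds that were active in the 10 µM one-dose screen went on to dose–response testing. Growth at each concentration is expressed relative to untreated control (100%). GI50 (concentration giving 50% of maximal inhibition of proliferation) and TGI (concentration giving total growth inhibition) were derived from the curves.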
# HCT-15 = assay: Growth inhibition of human HCT-15 cells assessed as cell growth at 1 uM incubated for 48 hrs by sulforhodamine B assay relative to control; conditions: read-out: Activity
# SNB-75 [6] = assay: Growth inhibition of human SNB-75 cells assessed as cell growth at 1 uM incubated for 48 hrs by sulforhodamine B assay relative to control; conditions: read-out: Activity
# SK-MEL-2 = assay: Growth inhibition of human SK-MEL-2 cells assessed as cell growth at 1 uM incubated for 48 hrs by sulforhodamine B assay relative to control; conditions: read-out: Activity
# ACHN = assay: Growth inhibition of human ACHN cells assessed as cell growth at 1 uM incubated for 48 hrs by sulforhodamine B assay relative to control; conditions: read-out: Activity
# UO-31 = assay: Growth inhibition of human UO-31 cells assessed as cell growth at 1 uM incubated for 48 hrs by sulforhodamine B assay relative to control; conditions: read-out: Activity
# CCRF-CEM [7] = assay: Growth inhibition of human CCRF-CEM cells assessed as cell growth at 100 uM incubated for 48 hrs by sulforhodamine B assay relative to control; conditions: read-out: Activity; summary of the method: as §1
# K562 = assay: Growth inhibition of human K562 cells assessed as cell growth at 100 uM incubated for 48 hrs by sulforhodamine B assay relative to control; conditions: read-out: Activity
# KM12 [8] = assay: Growth inhibition of human KM12 cells assessed as cell growth at 100 uM incubated for 48 hrs by sulforhodamine B assay relative to control; conditions: read-out: Activity
# SNB-75 [9] = assay: Growth inhibition of human SNB-75 cells assessed as cell growth at 100 uM incubated for 48 hrs by sulforhodamine B assay relative to control; conditions: read-out: Activity
# UACC-62 [10] = assay: Growth inhibition of human UACC-62 cells assessed as cell growth at 100 uM incubated for 48 hrs by sulforhodamine B assay relative to control; conditions: read-out: Activity
# OVCAR-5 = assay: Growth inhibition of human OVCAR-5 cells assessed as cell growth at 100 uM incubated for 48 hrs by sulforhodamine B assay relative to control; conditions: read-out: Activity
# OVCAR-8 = assay: Growth inhibition of human OVCAR-8 cells assessed as cell growth at 100 uM incubated for 48 hrs by sulforhodamine B assay relative to control; conditions: read-out: Activity
# A498 = assay: Growth inhibition of human A498 cells assessed as cell growth at 100 uM incubated for 48 hrs by sulforhodamine B assay relative to control; conditions: read-out: Activity; summary of the method: as §1
# DU-145 = assay: Growth inhibition of human DU-145 cells assessed as cell growth at 100 uM incubated for 48 hrs by sulforhodamine B assay relative to control; conditions: read-out: Activity; summary of the method: as §1
# Hs-578T = assay: Growth inhibition of human Hs-578T cells assessed as cell growth at 100 uM incubated for 48 hrs by sulforhodamine B assay relative to control; conditions: read-out: Activity
# HOP-92 = assay: Growth inhibition of human HOP-92 cells incubated for 48 hrs by sulforhodamine B assay
# Summary of the method: (§2)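 NCI60 panel at the NCI Developmental Therapeutics Program. Only compounds active in the 10 µM screen went to dose-response testing. GI50, the concentration giving 50% of maximal inhibition of proliferation, and TGI, the concentration giving total growth inhibition, were derived from the dose-response curves.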
# NCI-H460 = assay: Growth inhibition of human NCI-H460 cells incubated for 48 hrs by sulforhodamine B assay; summary of the method: as §2
# NCI-H522 = assay: Growth inhibition of human NCI-H522 cells incubated for 48 hrs by sulforhodamine B assay; summary of the method: as §2
# COLO 205 = assay: Growth inhibition of human COLO 205 cells incubated for 48 hrs by sulforhodamine B assay; summary of the method: as §1
# HT-29 [11] = assay: Growth inhibition of human HT-29 cells incubated for 48 hrs by sulforhodamine B assay; summary of the method: as §2
# KM12 [12] = assay: Growth inhibition of human KM12 cells incubated for 48 hrs by sulforhodamine B assay; summary of the method: as §2
# SNB-75 [13] = assay: Growth inhibition of human SNB-75 cells incubated for 48 hrs by sulforhodamine B assay
# Summary of the method: (§3)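 NCI DTP 60-line human tumour panel. Dose-response curves were run only for ligands active in the initial 10 µM screen. GI50 (concentration giving 50% of maximal inhibition of proliferation) and TGI (concentration giving total growth inhibition) were derived from these curves.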
# UACC-62 [14] = assay: Growth inhibition of human UACC-62 cells incubated for 48 hrs by sulforhodamine B assay; summary of the method: as §3
# RXF 393 = assay: Growth inhibition of human RXF 393 cells incubated for 48 hrs by sulforhodamine B assay; conditions: for CC50: read-out: LC50 (the source's name); summary of the method: as §3
# MDA-MB-231 = assay: Growth inhibition of human MDA-MB-231 cells incubated for 48 hrs by sulforhodamine B assay; conditions: for CC50: read-out: LC50 (the source's name); summary of the method: as §2
# HOP-62 = assay: Growth inhibition of human HOP-62 cells assessed as cell growth at 0.1 uM incubated for 48 hrs by sulforhodamine B assay relative to control; conditions: read-out: Activity
smiles,measurement,setting,value
Cc1cc(C)c(NC(=O)c2sc3nc4c(cc3c2N)CN(Cc2ccccc2)CC4)c(C)c1,growth at 0.01 µM,NCI-H226 [1],92%
same,growth at 0.01 µM,HT-29 [2],105%
same,growth at 0.01 µM,SNB-75 [3],82%
same,growth at 0.01 µM,PC-3,94%
same,growth at 0.1 µM,SR,103%
same,growth at 0.1 µM,NCI-H226 [4],93%
same,growth at 0.1 µM,SNB-19,96%
same,growth at 0.1 µM,SK-MEL-5,93%
same,growth at 1 µM,CCRF-CEM [5],88%
same,growth at 1 µM,HCT-15,68%
same,growth at 1 µM,SNB-75 [6],79%
same,growth at 1 µM,SK-MEL-2,96%
same,growth at 1 µM,ACHN,89%
same,growth at 1 µM,UO-31,77%
same,growth at 100 µM,CCRF-CEM [7],-3%
same,growth at 100 µM,K562,13%
same,growth at 100 µM,KM12 [8],-9%
same,growth at 100 µM,SNB-75 [9],-9%
same,growth at 100 µM,UACC-62 [10],-22%
same,growth at 100 µM,OVCAR-5,14%
same,growth at 100 µM,OVCAR-8,14%
same,growth at 100 µM,A498,-2%
same,growth at 100 µM,DU-145,-5%
same,growth at 100 µM,Hs-578T,-3%
same,GI50,HOP-92,0.877 µM
same,LC50 (concentration killing 50% of the starting cells),HOP-92,> 100 µM
same,TGI,HOP-92,42.6 µM
same,GI50,NCI-H460,3.29 µM
same,LC50,NCI-H460,> 100 µM
same,TGI,NCI-H460,16.3 µM
same,GI50,NCI-H522,1.6 µM
same,LC50,NCI-H522,> 100 µM
same,TGI,NCI-H522,6.83 µM
same,GI50,COLO 205,2.98 µM
same,LC50 (concentration killing 50% of cells),COLO 205,68.8 µM
same,TGI,COLO 205,10.1 µM
same,GI50,HT-29 [11],2.88 µM
same,LC50,HT-29 [11],> 100 µM
same,TGI,HT-29 [11],13.2 µM
same,GI50,KM12 [12],3.26 µM
same,LC50,KM12 [12],> 100 µM
same,TGI,KM12 [12],43.1 µM
same,GI50,SNB-75 [13],2.35 µM
same,LC50,SNB-75 [13],> 100 µM
same,TGI,SNB-75 [13],11 µM
same,GI50,UACC-62 [14],3.9 µM
same,LC50,UACC-62 [14],> 100 µM
same,TGI,UACC-62 [14],42.4 µM
same,GI50,RXF 393,2.45 µM
same,TGI,RXF 393,18.5 µM
same,CC50,RXF 393,> 100 µM
same,GI50,MDA-MB-231,5.75 µM
same,TGI,MDA-MB-231,58.9 µM
same,CC50,MDA-MB-231,> 100 µM
Cc1cccc(NC(=O)c2sc3nc4c(cc3c2N)C(=O)CCC4)c1,growth at 0.01 µM,NCI-H226 [1],95%
same,growth at 0.01 µM,HT-29 [2],97%
same,growth at 0.01 µM,SNB-75 [3],80%
same,growth at 0.01 µM,PC-3,95%
same,growth at 0.1 µM,HOP-62,69%
same,growth at 0.1 µM,NCI-H226 [4],94%
same,growth at 0.1 µM,SNB-19,76%
same,growth at 0.1 µM,SK-MEL-5,44%
same,growth at 1 µM,CCRF-CEM [5],31%
same,growth at 1 µM,HCT-15,24%
same,growth at 1 µM,SNB-75 [6],6%
same,growth at 1 µM,SK-MEL-2,17%
same,growth at 1 µM,ACHN,49%
same,growth at 1 µM,UO-31,55%
same,growth at 100 µM,CCRF-CEM [7],-7%
same,growth at 100 µM,K562,17%
same,growth at 100 µM,KM12 [8],-58%
same,growth at 100 µM,SNB-75 [9],1%
same,growth at 100 µM,UACC-62 [10],33%
same,growth at 100 µM,OVCAR-5,-20%
same,growth at 100 µM,OVCAR-8,-30%
same,growth at 100 µM,A498,-53%
same,growth at 100 µM,DU-145,-34%
same,growth at 100 µM,Hs-578T,-48%
same,GI50,HOP-92,1 µM
same,LC50 (concentration killing 50% of the starting cells),HOP-92,> 100 µM
same,TGI,HOP-92,≥ 100 µM
same,GI50,NCI-H460,0.286 µM
same,LC50,NCI-H460,> 100 µM
same,TGI,NCI-H460,≥ 100 µM
same,GI50,NCI-H522,0.107 µM
same,LC50,NCI-H522,> 100 µM
same,TGI,NCI-H522,621 µM
same,GI50,COLO 205,0.197 µM
same,LC50 (concentration killing 50% of cells),COLO 205,> 100 µM
same,TGI,COLO 205,≥ 100 µM
same,GI50,HT-29 [11],0.199 µM
same,LC50,HT-29 [11],≥ 100 µM
same,TGI,HT-29 [11],≥ 100 µM
same,GI50,KM12 [12],0.21 µM
same,LC50,KM12 [12],> 100 µM
same,TGI,KM12 [12],> 100 µM
same,GI50,SNB-75 [13],0.23 µM
same,LC50,SNB-75 [13],> 100 µM
same,TGI,SNB-75 [13],≥ 100 µM
same,GI50,UACC-62 [14],0.333 µM
same,LC50,UACC-62 [14],> 100 µM
same,TGI,UACC-62 [14],≥ 100 µM
same,GI50,RXF 393,0.167 µM
same,TGI,RXF 393,≥ 100 µM
same,CC50,RXF 393,> 100 µM
same,GI50,MDA-MB-231,0.559 µM
same,TGI,MDA-MB-231,≥ 100 µM
same,CC50,MDA-MB-231,> 100 µM
